High-throughput results as filed in PubChem BioAssay.
In the library only some 2% were active in any assay of this set; here they are far more common.
ARNT TACC3 PPI = disruptors of human ARNT/TACC3 interaction; AlphaScreen His-ARNT PAS-B/GST-TACC3 binding, luminescence; TACC3 fragment carries E629A point mutation; inhibition, % at 9.99 µM; hit rate 0.66% among 390,000;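 active = mean inhibition of replicates at least 50% and at least half of replicates each reaching 50%; inconclusive = half or more replicates reach 50% but mean below 50%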;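 also: 0% = complete ARNT plus TACC3 wells and 100% = ARNT alone without TACC3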
T cruzi inh = T. cruzi replication inhibition; hit rate 1.4% among 300,000; AID 1885; T. cruzi beta-gal in NIH3T3, luminescence, 90 h; inhibition, % (test concentration not listed);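 active = mean inhibition across valid replicates above about 55%, limit read from the data; inconclusive = mean below that limit but half or more replicates reach it; inactive = mean below it, under half of replicates reach it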;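 also: signal also drops with host cell toxicity which is not excluded here; 0% = plate median of DMSO wells and 100% = zero luminescence signal; higher percent means less beta-gal luminescence so fewer parasites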
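System: NIH/3T3 fibroblasts plus reporter T. cruzi. Medium: DMEM plus 2% FBS. Probe or stimulus: 5000 reporter trypomastigotes per well. Compound: single 50 nL compound addition per well in DMSO. Incubation: co-culture of at least 90 h after 3 h attachment. Detection: GalScreen β-gal luminescence, detergent lysis, 60 min. Evaluation: parasite load inhibition, %.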
AI-2 QS mod = modulators of Vibrio harveyi AI-2 quorum sensing system. hit rate 0.4% among 300,000. activity change, % at 7.5 µM. Vibrio harveyi JMH597 AI-2 luminescence/OD600 ratio, 9 h; stronger effect = lower value; strain lacks LuxN and CqsS sensors; 0 = neutral-control median; in the data active = activity change below about -75%, passing the limit was not always enough; inconclusive = no clear call, values can overlap the other calls;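 also: luminescence divided by OD600 gain over 9 h not by final OD600 alone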
HIF activator = HIF pathway transcriptional activation; hit rate 0.32% among 300,000; activation, % at 7.5 µM (by protocol); AID 1910; U2OS HRE-luciferase reporter, luminescence; normalized: DMSO 0%, desferrioxamine 100%;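 active = mean activation of at least 10% of the iron chelator positive control signal, with at least half of replicates also reaching 10%; inconclusive = mean and replicate majority disagree about reaching 10%; inactive = mean and most replicates under 10%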
* marks the source's active call; other numbers are inactive results; ? = inconclusive; . = no result shown.

SMILES	ARNT TACC3 PPI	T cruzi inh	AI-2 QS mod	HIF activator
COc1ccc(C2SCC(=O)N2CC23CC4CC(CC(C4)C2)C3)cc1 (centres undefined)	-6.9	60.9*	8.3	0.3
CC1CCc2nc(NC(=O)c3ccc(S(=O)(=O)N4CCCc5ccccc54)cc3)sc2C1 (centres undefined)	-14.6	60.9*	14.6	-0.5
CC(C)NC(=O)N(C)C[C@H]1Oc2ccc(NC(=O)NC3CCCCC3)cc2C(=O)N([C@@H](C)CO)C[C@@H]1C	-2.5	.	.	.
O=C(NCC(c1cccnc1)N1CCN(c2ccc(F)cc2)CC1)OCc1ccccc1 (centres undefined)	6.7	60.0*	?	-0.3
CCn1cc(C(=O)NCc2ccco2)c(=O)c2cc(S(=O)(=O)N3CCc4ccccc4C3)ccc21	-0.5	55.7*	18.6	-1.0
CCN(CC)P(=O)(Nc1cccc(C(F)(F)F)c1)c1ccc(N(C)C)cc1NC(=O)c1ccco1 (centres undefined)	2.6	55.0*	11.3	-1.4
CNC(=O)C[C@@H]1CC[C@H]2[C@H](COc3ccc(NC(=O)c4cc(C)on4)cc3C(=O)N2C)O1	7.9	.	.	.
Cc1ccc(S(=O)(=O)NCCS(=O)(=O)N2CCN(c3ccccc3)CC2)cc1	-2.9	8.7	35.5	-0.7
CCCCOc1ccc(C(=O)CCN2CCOCC2)cc1	-3.8	56.0*	25.6	0.1
O=[N+]([O-])c1ccc(/C=N/Nc2nc(N3CCCC3)nc(N3CCCC3)n2)o1	3.1	64.0*	35.3	-0.7
O=C(N=Nc1c(O)[nH]c2ccccc12)c1cccc(S(=O)(=O)N2CCCCC2)c1	-6.6	13.0	11.7	-0.3
Cc1onc(-c2ccccc2)c1C(=O)Nc1ccc(S(=O)(=O)N2CCCC2)cc1	-4.0	5.2	9.6	86.7*
COc1cccc(CNc2ccc3c(c2)CCC3)c1	-3.3	60.2*	12.4	1.2
C[C@@H]1CCCCO[C@H](CN(C)C(=O)c2ccncc2)[C@H](C)CN([C@H](C)CO)C(=O)c2cc(NC(=O)c3ccccc3)ccc2O1	-14.4	.	.	.
COc1ccc(/C=C/c2nc(N)nc(-c3ccccc3O)n2)cc1OC	2.0	66.9*	5.4	0.5
COc1ccc(CNc2ccc(Cl)cc2)cc1Cn1ccnc1	15.4	58.5*	2.5	0.6
Cc1c(C(=O)N2CCN(S(=O)(=O)c3cccs3)CC2)oc2ccc(F)cc12	-25.2	.	.	.
COc1ccc(-c2nnn3c2nc(NCc2ccccc2)c2ccccc23)cc1	1.7	-21.6	7.5	-0.2
COc1ccc2[nH]c(C)c(CCN(Cc3cccs3)C(=S)Nc3cccc(F)c3)c2c1	3.7	62.9*	3.3	0.4
CO[C@@H]1CN(C)C(=O)c2cc(NC(=O)c3nc4ccccc4s3)ccc2OC[C@@H](C)N(Cc2cncnc2)C[C@@H]1C	5.9	.	.	.
O=C(NCC(c1cccnc1)N1CCN(c2ccccc2)CC1)C1CCCCC1 (centres undefined)	-5.4	56.4*	12.9	0.0
O=C(NCC(c1cccnc1)N1CCN(c2ccccc2F)CC1)OCc1ccccc1 (centres undefined)	0.5	56.3*	49.6	0.1
O=C(Cc1cccc2ccccc12)NC(NC(=S)Nc1ccccc1Cl)C(Cl)(Cl)Cl (centres undefined)	.	45.2	7.6	-0.2
CCN(c1ccccc1)S(=O)(=O)c1cc(C(=O)Nc2ccccc2Cl)ccc1F	20.2	12.8	4.7	0.1
CCc1n[nH]c(=S)n1/N=C/c1cc(OC)cc([N+](=O)[O-])c1O	.	67.8*	35.9	-0.5
SMILES	ARNT TACC3 PPI	T cruzi inh	AI-2 QS mod	HIF activator
CCOc1ccc(OCCOCCN2CCc3ccccc3C2)cc1	0.3	77.0*	47.2	0.3
C[C@H]1CN([C@@H](C)CO)C(=O)c2cccc(NS(=O)(=O)c3ccc(Cl)cc3)c2O[C@@H]1CN(C)Cc1ccc(Cl)c(Cl)c1	2.1	.	.	.
CC(=O)N(C)C[C@H]1Oc2ncc(C#Cc3ccccc3F)cc2C(=O)N([C@@H](C)CO)C[C@H]1C	-6.3	.	.	.
C[C@@H](C(=O)NCCc1ccccc1)N1C(=O)N2CCc3c([nH]c4ccccc34)[C@@]2(C)C1=O	8.7	61.3*	14.6	0.7
Clc1ccc2c(N/N=C/c3cccnc3)ccnc2c1	-2.6	65.0*	34.1	0.6
C[C@@H]1CN([C@H](C)CO)C(=O)c2cccc(NC(=O)c3ccncc3)c2O[C@H]1CN(C)C(=O)Nc1ccc2c(c1)OCO2	-3.1	.	.	.
O=C(N/N=C/c1cc(Br)c(O)c(Br)c1O)c1cccnc1	70.3*	1.7	72.0	0.7
CCC(=O)c1ccc(OCC(=O)Nc2cc(S(=O)(=O)N3CCCCC3)ccc2N2CCN(CC)CC2)cc1	5.0	45.0	23.7	-17.7
O=C(C[C@H]1C[C@@H]2c3cc(NC(=O)C4CCC4)ccc3O[C@@H]2[C@@H](CO)O1)NCC1CC1	8.8	.	.	.
C=C(C)C1CC=C(CN2CCN(Cc3ccccc3)CC2)CC1 (centres undefined)	-9.9	57.3*	0.6	1.6
COc1ccc(-c2ccc(-c3nc4c(c(=O)[nH]c(=O)n4Cc4ccccc4)n3C)o2)c([N+](=O)[O-])c1	24.2*	13.6	0.6	-0.2
O=C(Nc1nc2c(s1)CCCC2)c1ccc(S(=O)(=O)N2CCCc3ccccc32)cc1	-0.4	60.3*	11.9	-0.2
COc1ccc(-c2cc(-c3ccccc3)c(C#N)c(SCC(=O)Nc3ncc(C)s3)n2)cc1	0.9	56.2*	20.2	0.2
Cc1ccc2nc3c(cc(C(N)=S)c(=N)n3CCCOC(C)C)c(=O)n2c1	6.2	63.8*	24.3	0.4
CCCN1C[C@@H](C)[C@H](OC)CN(C)C(=O)c2cc(NC(=O)c3ccccc3F)ccc2OC[C@H]1C	-1.7	.	.	.
CC(C)OC(=O)n1c(=S)oc2ccccc21	-7.4	-4.6	0.7	-0.1
O=C(NCC(c1cccnc1)N1CCN(c2ccccc2F)CC1)c1ccccc1 (centres undefined)	1.3	47.5	3.6	-0.1
Cc1cccc(S(=O)(=O)N2CC[C@@H]3[C@H](CO)N(C)c4ccc(C#Cc5ccc(F)cc5)cc4[C@@H]32)c1	48.0*	.	.	.
CCCNC(=O)Nc1ccc2c(c1)OC[C@@H](C)N(CCC)C[C@H](C)[C@H](OC)CN(C)C2=O	-3.9	.	.	.
N/C(=N\OS(=O)(=O)c1ccccc1)c1ccccn1	65.3*	-16.8	9.2	-0.9
C[C@@H]1CN([C@@H](C)CO)C(=O)Cc2cc(NC(=O)CCC(F)(F)F)ccc2O[C@H]1CN(C)S(=O)(=O)c1ccc(Cl)cc1	3.9	.	.	.
O=C1c2cccc(O)c2C(=O)c2c(O)cccc21	.	-5.5	2.5	0.0
COC(=O)C[C@@H]1CC[C@@H]2[C@@H](COc3ccc(NC(=O)NC(C)C)cc3C(=O)N2C)O1	4.2	.	.	.
COc1ccc(OC)c(CNc2ccc3c(c2)CCC3)c1	0.3	70.3*	19.3	2.0
COc1ccccc1C#Cc1cnc2c(c1)C(=O)N([C@H](C)CO)C[C@@H](C)[C@H](CN(C)C(=O)c1ccc3c(c1)OCO3)O2	-6.0	.	.	.
CCN(CC)S(=O)(=O)c1ccc(N2CCOCC2)c(NC(=O)c2cccc3ccccc23)c1	-3.8	28.7	-3.8	46.3*
Cn1c(SCC(=O)N/N=C/c2ccncc2)nc2ccccc21	-3.0	-38.7	9.8	-0.2
CC(C)NC(=O)N(C)C[C@@H]1OCCCC[C@H](C)Oc2ccc(NC(=O)Nc3ccc4c(c3)OCO4)cc2C(=O)N([C@H](C)CO)C[C@@H]1C	16.9	.	.	.
C[C@@H]1CCCCO[C@H](CN(C)C(=O)CCC(F)(F)F)[C@H](C)CN([C@H](C)CO)C(=O)c2cc(NS(=O)(=O)c3cccs3)ccc2O1	-1.3	.	.	.
